Measurements published in PMC3988618 (Messenger (Los Angeles, Calif. : Print), 2012).
Values belong to the molecule of their own block, whether it stands above or below them.

How the values were obtained:
type 1 InsP3R (InsP3R1) = type 1 InsP3R (InsP3R1) (Mus musculus, UniProt P11881); test: Inhibition of Ins; assay type: cell-based; details: for IC50: read-out: Ins P3R antagonism IC50 (inhibition of Ins(1,4,5)P3-induced Ca2+ release), permeabilized L15 fibroblasts overexpressing InsP3R1, Ca2+ release induced by 250 nM Ins(1,4,5)P3
Sequence of type 1 InsP3R (InsP3R1) (P11881 whole entry): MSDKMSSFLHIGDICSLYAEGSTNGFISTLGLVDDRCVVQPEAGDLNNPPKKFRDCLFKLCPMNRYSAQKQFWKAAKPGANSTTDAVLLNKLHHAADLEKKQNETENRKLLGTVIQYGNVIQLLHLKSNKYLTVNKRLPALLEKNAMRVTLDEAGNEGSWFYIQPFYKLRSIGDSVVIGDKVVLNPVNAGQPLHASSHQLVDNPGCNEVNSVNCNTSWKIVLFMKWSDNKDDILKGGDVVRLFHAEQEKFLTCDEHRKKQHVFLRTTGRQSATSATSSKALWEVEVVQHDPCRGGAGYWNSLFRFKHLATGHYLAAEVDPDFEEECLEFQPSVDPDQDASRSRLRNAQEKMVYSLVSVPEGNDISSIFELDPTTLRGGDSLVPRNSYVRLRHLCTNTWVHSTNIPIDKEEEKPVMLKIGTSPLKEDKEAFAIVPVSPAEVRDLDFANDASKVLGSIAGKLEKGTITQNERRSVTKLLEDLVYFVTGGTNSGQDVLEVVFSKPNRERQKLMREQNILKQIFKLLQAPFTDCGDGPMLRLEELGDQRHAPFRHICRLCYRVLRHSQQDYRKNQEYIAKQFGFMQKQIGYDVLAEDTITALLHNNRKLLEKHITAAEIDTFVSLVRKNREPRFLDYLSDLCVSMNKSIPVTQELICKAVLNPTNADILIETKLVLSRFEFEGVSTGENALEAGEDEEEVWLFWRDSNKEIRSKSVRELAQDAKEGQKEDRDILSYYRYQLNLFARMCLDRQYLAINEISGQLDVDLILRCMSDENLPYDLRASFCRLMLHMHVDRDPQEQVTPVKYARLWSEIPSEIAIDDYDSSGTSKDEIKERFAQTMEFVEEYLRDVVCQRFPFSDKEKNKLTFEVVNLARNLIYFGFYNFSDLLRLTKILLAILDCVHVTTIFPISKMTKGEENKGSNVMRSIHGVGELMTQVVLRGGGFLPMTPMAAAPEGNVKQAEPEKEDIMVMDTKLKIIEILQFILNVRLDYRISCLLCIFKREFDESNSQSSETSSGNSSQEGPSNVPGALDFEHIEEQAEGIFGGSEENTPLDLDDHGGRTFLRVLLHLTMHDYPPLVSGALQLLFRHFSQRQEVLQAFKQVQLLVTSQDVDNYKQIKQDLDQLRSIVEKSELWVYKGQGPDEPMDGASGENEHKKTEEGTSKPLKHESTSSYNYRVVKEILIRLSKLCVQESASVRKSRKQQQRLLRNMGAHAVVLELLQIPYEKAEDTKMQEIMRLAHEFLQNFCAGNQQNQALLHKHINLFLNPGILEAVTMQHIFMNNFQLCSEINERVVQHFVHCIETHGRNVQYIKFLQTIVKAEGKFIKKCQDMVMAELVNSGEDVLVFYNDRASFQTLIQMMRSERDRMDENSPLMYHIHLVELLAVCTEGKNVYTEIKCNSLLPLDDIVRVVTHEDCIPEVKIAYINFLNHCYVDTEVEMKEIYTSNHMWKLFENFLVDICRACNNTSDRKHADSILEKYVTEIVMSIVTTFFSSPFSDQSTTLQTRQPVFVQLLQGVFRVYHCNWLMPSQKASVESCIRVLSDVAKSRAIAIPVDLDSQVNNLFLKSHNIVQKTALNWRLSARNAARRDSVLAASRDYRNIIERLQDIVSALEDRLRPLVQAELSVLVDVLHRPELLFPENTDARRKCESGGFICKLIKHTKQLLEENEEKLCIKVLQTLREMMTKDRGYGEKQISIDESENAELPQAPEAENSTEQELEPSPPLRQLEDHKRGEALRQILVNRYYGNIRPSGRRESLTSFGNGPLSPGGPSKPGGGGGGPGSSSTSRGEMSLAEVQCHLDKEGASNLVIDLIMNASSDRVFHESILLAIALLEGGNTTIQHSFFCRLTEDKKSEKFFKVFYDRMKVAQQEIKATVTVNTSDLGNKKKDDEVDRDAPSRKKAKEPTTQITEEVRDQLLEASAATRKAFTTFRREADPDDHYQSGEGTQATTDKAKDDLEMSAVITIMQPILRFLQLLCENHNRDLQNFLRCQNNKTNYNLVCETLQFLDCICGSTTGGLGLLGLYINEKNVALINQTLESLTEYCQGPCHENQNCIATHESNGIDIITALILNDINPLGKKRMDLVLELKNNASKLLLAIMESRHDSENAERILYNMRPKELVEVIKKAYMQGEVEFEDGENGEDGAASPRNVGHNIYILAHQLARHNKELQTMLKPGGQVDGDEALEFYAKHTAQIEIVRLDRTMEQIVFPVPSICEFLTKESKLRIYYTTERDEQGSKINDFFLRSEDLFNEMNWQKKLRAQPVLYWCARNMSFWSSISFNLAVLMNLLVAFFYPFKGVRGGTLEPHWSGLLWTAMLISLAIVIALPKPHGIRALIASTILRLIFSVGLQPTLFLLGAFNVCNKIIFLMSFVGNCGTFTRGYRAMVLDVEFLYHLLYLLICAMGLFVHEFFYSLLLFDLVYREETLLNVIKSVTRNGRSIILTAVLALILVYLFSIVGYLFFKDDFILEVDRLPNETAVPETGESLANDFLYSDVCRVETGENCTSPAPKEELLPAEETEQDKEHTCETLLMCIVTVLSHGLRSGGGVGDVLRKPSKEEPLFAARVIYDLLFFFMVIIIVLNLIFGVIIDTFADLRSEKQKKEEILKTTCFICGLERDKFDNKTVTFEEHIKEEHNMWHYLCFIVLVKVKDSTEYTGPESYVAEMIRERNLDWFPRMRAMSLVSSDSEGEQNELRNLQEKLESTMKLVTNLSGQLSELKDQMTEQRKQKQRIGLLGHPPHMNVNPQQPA
In short: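 Mouse InsP3R1-overexpressing L15 fibroblasts, confluent (days 6–8), saponin-permeabilized (40 μg ml−1, 10 min); stores loaded 45 min with 150 nM free 45Ca2+, ATP, NaN3, pH 6.8; 30 °C. Efflux with 1 mM EGTA plus 10 μM thapsigargin, sampled every 2 min; Ins(1,4,5)P3 given 2 min, compound 6 min around it. Release taken as fractional loss over basal leak; Hill fits; 3–4 experiments in duplicate.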

[1] = molecular target: T1, human type I Ins(1,4,5)P3 5-phosphatase (Homo sapiens, UniProt Q14642); test: Ins; assay type: biochemical; details: ratio of IC50 values
T1 sequence (Q14642 1-412): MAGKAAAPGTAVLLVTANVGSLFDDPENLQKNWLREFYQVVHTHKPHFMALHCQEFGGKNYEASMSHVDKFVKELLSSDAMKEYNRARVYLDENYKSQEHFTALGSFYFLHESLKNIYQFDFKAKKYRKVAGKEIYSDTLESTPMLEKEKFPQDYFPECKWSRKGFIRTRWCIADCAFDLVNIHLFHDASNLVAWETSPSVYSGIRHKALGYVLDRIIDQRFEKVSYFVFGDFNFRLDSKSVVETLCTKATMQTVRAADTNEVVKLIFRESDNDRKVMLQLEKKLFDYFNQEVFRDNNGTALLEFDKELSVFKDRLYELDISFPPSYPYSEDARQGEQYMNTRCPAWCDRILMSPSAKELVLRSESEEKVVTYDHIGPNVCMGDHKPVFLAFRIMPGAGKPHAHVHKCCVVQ
In short: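 Recombinant human type I Ins(1,4,5)P3 5-phosphatase; inhibition by test compound read by malachite green phosphate detection with 1.0 μmol Ins(1,4,5)P3 substrate.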

InsP3R [2] = details: bovine adrenal cortex microsomes; ref Poitras, 1993; cited from earlier work
InsP3R [3] = details: ref Vandeput, 2007; cited from earlier work

Mode of inhibition at the InsP3R (type 1 InsP3R (InsP3R1); 200 nM compound at various Ins(1,4,5)P3 concentrations, Lineweaver-Burk plot): competitive inhibitor
Effect on Ins(1,4,5)P3-induced Ca2+ release (type 1 InsP3R (InsP3R1); 200 nM compound, low (0.1 μM) Ins(1,4,5)P3, not at high (3 μM) Ins(1,4,5)P3): strongly inhibited
IC50 (type 1 InsP3R (InsP3R1)): 187 nM
5-phosphatase inhibition, fold more potent than (10) [1]: ≥ 20 fold
5-phosphatase inhibition, times better than (4) [1]: ~4 times
SMILES: O=P(O)(O)Oc1cc(OP(=O)(O)O)c(-c2cc(OP(=O)(O)O)c(OP(=O)(O)O)cc2OP(=O)(O)O)cc1OP(=O)(O)O [Compound 8, 2,2′,4,4′,5,5′-Biphenylhexakisphosphate]

Kd (type 1 InsP3R (InsP3R1); read-out: apparent Kd for Ins(1,4,5)P3 at the receptor, absence of (8), Lineweaver-Burk plot of Ca2+ release): 400 nM
SMILES: O=P(O)(O)O[C@@H]1[C@H](O)[C@H](O)[C@@H](OP(=O)(O)O)[C@H](OP(=O)(O)O)[C@H]1O [Compound 1, Myo-inositol 1,4,5-trisphosphate, reference compound]

IC50 (type 1 InsP3R (InsP3R1)): > 5000 nM
Inhibition of Ca2+ release (type 1 InsP3R (InsP3R1); up to 10 μM compound, 250 nM Ins(1,4,5)P3): ineffective
SMILES: O=P(O)(O)Oc1ccc(OCCOc2ccc(OP(=O)(O)O)c(OP(=O)(O)O)c2)cc1OP(=O)(O)O [Compound 10]

SMILES: O=P(O)(O)Oc1ccc(OP(=O)(O)O)c(OP(=O)(O)O)c1 [Compound 2, Benzene 1,2,4-trisphosphate]
Blocking of [3H]Ins(1,4,5)P3 binding, fold weaker than Ins(1,4,5)P3 (InsP3R [2]): ~10,000 fold

IC50 (type 1 InsP3R (InsP3R1)): 380 nM
5-phosphatase inhibition, fold weaker than (8) [1]: 7 fold
SMILES: O=P(O)(O)Oc1cc(OP(=O)(O)O)c(OP(=O)(O)O)cc1OCCOc1cc(OP(=O)(O)O)c(OP(=O)(O)O)cc1OP(=O)(O)O [Compound 9]

IC50 (type 1 InsP3R (InsP3R1)): 417 nM
SMILES: O=P(O)(O)Oc1cc(OP(=O)(O)O)cc(-c2c(OP(=O)(O)O)cc(OP(=O)(O)O)cc2OP(=O)(O)O)c1 [Compound 4, biphenyl 2,3′,4,5′,6-pentakisphosphate, reference compound]
IC50 as Ins(1,4,5)P3 receptor antagonist (InsP3R [3]): low micromolar range
